# This is a sample that favours compounds with a hit; in the whole collection about 4.9% have one here.
# FLuc inhib CS: Photinus pyralis luciferase inhibition counter-screen; ATPLite firefly luciferase biochemical luminescence, 10 min; P08659; AID 1006; inhibition, % at 10 µM; hit rate 1.5% among 200,000;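 active = inhibition above about 50% when tested at 10 µM, limit read from the data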
# Target sequence (P08659 whole entry, looked up): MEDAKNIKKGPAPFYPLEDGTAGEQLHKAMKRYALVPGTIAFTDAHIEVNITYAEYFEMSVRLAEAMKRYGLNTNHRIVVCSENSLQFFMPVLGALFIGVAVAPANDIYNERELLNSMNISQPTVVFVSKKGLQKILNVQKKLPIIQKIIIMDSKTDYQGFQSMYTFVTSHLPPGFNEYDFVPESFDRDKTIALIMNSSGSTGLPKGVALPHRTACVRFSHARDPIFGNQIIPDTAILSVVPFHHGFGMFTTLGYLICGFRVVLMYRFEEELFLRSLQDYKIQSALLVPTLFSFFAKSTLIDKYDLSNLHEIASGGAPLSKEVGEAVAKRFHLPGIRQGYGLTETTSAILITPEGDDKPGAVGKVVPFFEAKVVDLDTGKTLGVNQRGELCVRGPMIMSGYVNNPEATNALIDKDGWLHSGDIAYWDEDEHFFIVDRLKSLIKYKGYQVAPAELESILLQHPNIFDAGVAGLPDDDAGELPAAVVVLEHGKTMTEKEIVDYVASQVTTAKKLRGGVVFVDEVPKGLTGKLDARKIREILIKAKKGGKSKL
# STAT1 inh: reduces IFN-gamma driven STAT1 reporter signal; NIH 3T3 STAT1-luciferase reporter, luminescence; inhibition, % at 5.5 µM; hit rate 0.35% among 200,000; AID 920;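 active = inhibition above a set limit, the mean inhibition across all tested compounds plus 3 SD, cut at about 34% in these data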;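 also: 0% = IFN-gamma with DMSO and 100% = IFN-gamma with 300 µM nifuroxazide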
# FLuc stim CS: affects firefly luciferase, flagging false hits in luciferase stimulation screens | P08659 | ATPlite luciferase biochemical, luminescence, 10 min; 0 = ATP-free wells, 1 = DMSO control | 200,000 tested, under 10 active | activation factor at 10 µM | AID 1027;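 active = luciferase activation factor, scaled between plate controls, of at least 2 with compound at 10 µM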
#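 Material: luciferase plus luciferin reagent, cell-free. Medium: PBS buffer for ATP. Also added: ATP substrate, dispensed from a 10.24 µM working solution in PBS. Doses: test compounds dosed from 2 mM stocks in 100% DMSO. Incubation: 10 min post-reagent at room temperature. Technique: light output (luminescence). Read-out basis: luminescence gain marking luciferase activators.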
# STAT1 act-1: STAT1 signaling activation; NIH 3T3 STAT1-luciferase reporter, IFN-gamma, luminescence; 100% = IFN-gamma alone, no compound; activation (% of control), % at 5.5 µM; hit rate 2.6% among 200,000;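 active = activation above the screen-wide mean activation plus 3 SD, cut at about 130% in these data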;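 also: raw ratio to IFN-gamma control signal so 100% means no change and 0% no light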
# STAT3 inh: STAT3 signaling inhibition | U3A cells, IL-6 STAT3-luciferase reporter, luminescence; host cell line lacks STAT1 | inhibition, % at 5.5 µM | hit rate 0.89% among 190,000;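 active = inhibition above the mean inhibition across all screened compounds plus 3 SD, cut at about 44% in these data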;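 also: 0% = DMSO only wells and 100% = 100 µM nifuroxazide control wells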
# STAT3 act-1: activators of IL-6 induced STAT3 signaling; U3A cells, IL-6 STAT3-luciferase reporter, luminescence; 100% = signal with IL-6 EC80 alone; activation (% of control), % at 5.6 µM; hit rate 0.91% among 190,000; AID 871;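 active = activation above the screen-wide mean of compound activation plus 3 SD, cut at about 130% in these data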;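 also: 0% = background luminescence of wells with medium and substrate only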
#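 System – human U3A cells carrying STAT3-luciferase construct · Probe or stimulus – Interleukin-6, 33 ng/mL · Schedule – compound 1 h, then IL-6 6 h at 37 °C · Signal – luminescence from STAT3-driven luciferase reporter · Evaluation – percent of IL-6-only median luminescence · Benchmarks – IL-6-only high control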
# STAT3 act-2: confirmation of STAT3 signaling activators; shares compounds with STAT3 act-1; U3A STAT3-luciferase reporter, IL-6 potentiation, luminescence; U3A cells lack STAT1; 100 means same as IL-6 alone; potentiation (% of control), % at 5.7 µM; hit rate 64% among 1,200; AID 1267;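 active = percent activation of the STAT3 luciferase reporter above a set limit taken from the earlier primary screen, cut at about 130% in these data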;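 also: 0% = background signal of medium plus substrate and 100% = median of IL-6 with DMSO wells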
# NFkB act STAT3ct: activates NF-kappaB, counter-screen to STAT3 activators | human cells, NF-kappaB reporter activation | activation (% of control), % at 5.7 µM | AID 1309 | shares compounds with STAT3 act-1 | hit rate 11% among 1,200; in the data active = activation above about 120%;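 also: reporter induced by TNF-alpha stimulation; 100% = median of stimulated DMSO wells and 0% = no signal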
# STAT1 act-2: activates STAT1, counter-screen to STAT3 activators; activation (% of control), % at 5.7 µM; hit rate 13% among 1,200; shares compounds with STAT3 act-1; AID 1318; NIH 3T3 STAT1-luciferase reporter, IFN-gamma, luminescence;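 active = activation above the solvent-only control well mean plus 3 SD, set per screening run, cut at about 120% in these data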;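 also: 100% = IFN-gamma with DMSO median signal so 100% means no change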
# Numbers without * were called inactive; / = no result shown.
SMILES,FLuc inhib CS,STAT1 inh,FLuc stim CS,STAT1 act-1,STAT3 inh,STAT3 act-1,STAT3 act-2,NFkB act STAT3ct,STAT1 act-2
O=C(CSc1nc2ccccc2c(=O)n1CCCO)NCc1ccccc1,-3.5,3.8,1,96.6,7.3,100.0,/,/,/
O=C(NCCCN1CCCC1=O)c1ccccc1NS(=O)(=O)c1ccc(Br)cc1,3.7,5.4,1,95.0,-4.7,101.3,/,/,/
Cn1cnc([N+](=O)[O-])c1Oc1ccc2ccccc2c1,-5.1,0.4,1.1,99.7,-50.4,138.8*,133.1*,114.2,120.0
C/C(=N/NC(=O)c1cccs1)c1cccc(N)c1,8.0,-24.7,0.9,120.9,10.9,92.6,/,/,/
O=C1CN(C(=O)c2ccc(Br)o2)C(c2ccccc2)c2cc(Br)ccc2N1 (stereo not given),-0.6,1.4,1,98.7,-46.9,142.4*,138.7*,100.4,111.3
COc1cc(NC(=O)C2CCCC2)c(OC)cc1Cl,-4.0,3.2,1,97.0,23.6,83.5,/,/,/
COc1ccc(OC)c(-c2nnc(NC(=O)C(C)Sc3nncn3C)s2)c1 (stereo not given),-4.1,-1.4,1,101.2,-44.1,140.1*,118.8,105.2,100.6
COc1cccc(-c2nc(NC(C)(C)C)c3ccccc3n2)c1O,0.5,5.1,1,95.3,-45.5,143.3*,129.3,105.6,102.5
CC1CC2(C)Oc3ccccc3CC2C(C)C1CNCCCN(C)C (stereo not given),-9.4,-2.8,1.1,99.5,-7.2,110.1,/,/,/
COc1cc(/C=C/c2cc(C(=O)O)c3ccccc3n2)cc(OC)c1O,38.4,-1.9,0.6,100.9,8.6,98.5,/,/,/
CCOC(=O)C1=C(CSc2nc(-c3ccccc3)ccc2C#N)OC(N)=C(C#N)C1c1ccccc1 (stereo not given),-8.4,-2.5,1.1,102.3,-5.8,102.2,/,/,/
CCN(CC)S(=O)(=O)c1ccc(/C=C/C(=O)OCC(=O)N(C(C)C)C(C)C)cc1,1.0,2.5,1,98.3,-3.2,103.2,/,/,/
COc1cc2c(cc1NC(=O)C(C)OC(=O)c1ccc(S(=O)(=O)Nc3ccccc3Cl)cc1)oc1ccccc12 (stereo not given),-5.2,-3.8,1.1,101.7,-40.7,140.9*,128.2,106.5,103.8
Oc1ccc(N2CCN(c3ncnc4sc(-c5ccccc5)cc34)CC2)cc1,-1.6,-7.0,1,107.3,-71.5,159.1*,121.6,91.7,97.1
CCCN(CCC)C(=O)c1cc(-c2ccc3c(c2)OCO3)nc2ccccc12,2.5,-2.0,1,101.9,-64.2,154.2*,137.9*,101.0,93.2
Cc1noc(/C=C/N(C)C)c1S(=O)(=O)N1CCc2ccccc21,-2.4,6.1,1,94.5,-55.7,151.1*,139.2*,103.4,96.9
Cc1ccc(Sc2c(C=O)c3ccccc3n2C)cc1,0.2,11.4,1,89.7,-62.7,156.9*,128.4,81.1,87.4
Cn1c(N)c(C(=O)COC(=O)CSc2cccc3cccc(Cl)c23)c(=O)n(C)c1=O,-10.2,-9.6,1.1,109.5,17.0,87.2,/,/,/
COc1ccc(N=C(NN)c2ccc3ccccc3n2)cc1,11.5,-13.6,0.9,112.0,8.9,94.8,/,/,/
Cc1cc2cc3c(cc2nc1SCC(=O)Nc1nc(C)c(C)s1)OCO3,-6.3,8.3,1.1,92.6,-81.7,168.7*,133.0*,103.2,103.0
CC(=O)Nc1nc(-c2ccc(Cl)cc2)nc(C)c1C(C)=O,-2.2,11.7,1,89.2,-41.8,136.8*,121.6,103.5,96.2
O=C(NCCC(=O)N1CCN(c2ncccn2)CC1)c1ccccc1,-0.3,-12.1,1,111.0,-41.7,139.5*,101.7,104.6,99.3
CCCc1cc(=O)[nH]c(SCC(=O)c2c[nH]c3ccccc23)n1,-6.6,8.6,1.1,92.2,-36.1,143.0*,123.0,101.7,104.3
COc1ccc(OC)c(NC(=O)c2cc3ccccc3o2)c1,3.8,-8.2,1,107.6,-42.7,136.1*,128.7,108.7,112.4
NS(=O)(=O)c1ccc(NC(=S)NCc2ccco2)cc1,-2.2,3.9,1,94.4,-38.2,136.2*,122.6,98.5,97.8
SMILES,FLuc inhib CS,STAT1 inh,FLuc stim CS,STAT1 act-1,STAT3 inh,STAT3 act-1,STAT3 act-2,NFkB act STAT3ct,STAT1 act-2
Cc1[nH]c2ccccc2c1Cc1nnc(SCC(N)=O)o1,-1.2,10.8,1,87.5,-66.3,152.9*,103.1,99.9,96.5
CCOc1ccccc1C1C2=C(COC2=O)Nc2cc3c(cc21)OCO3 (stereo not given),-7.7,-11.3,1.1,109.4,-30.8,141.2*,103.4,131.2*,94.5
NNC(=O)c1ccc2ccccc2n1,-5.2,0.7,1.1,97.5,-38.0,144.1*,140.6*,104.6,99.9
COc1ccc(C2C(C(=O)c3cccs3)=C(O)C(=O)N2c2nncs2)cc1 (stereo not given),-2.2,-1.4,1,101.3,-51.4,150.3*,128.9,103.0,99.2
COc1ccccc1/C(C)=N/NC(=S)NCc1ccccc1,-8.2,-7.1,1.1,105.6,-2.9,103.4,/,/,/
COC(=O)c1[nH]c(C)c(/C(O)=C2\C(=O)C(=O)N(CCN3CCOCC3)C2c2cccnc2)c1C (stereo not given),-8.9,-2.8,1.1,102.6,-42.1,138.2*,92.0,106.7,97.0
COc1ccc(N=Cc2c(O)cc(C)oc2=O)cc1,47.8,-14.7,0.5,113.6,4.9,97.7,/,/,/
c1ccc2[nH]c(-c3ccnc4ccccc34)nc2c1,-4.4,-11.6,1,112.3,-10.1,112.1,/,/,/
S=C(Nc1ccc(Cl)cc1)Nc1cccc2cnccc12,-8.7,8.6,1.1,92.2,-48.6,146.6*,143.7*,97.4,100.4
COc1cccc(-c2nc(N3CC(C)CC(C)C3)c3ccccc3n2)c1O (stereo not given),-5.5,3.9,1.1,96.4,-36.9,138.5*,131.2,106.2,97.7
O=C(O)CC/C(=C\c1cc([N+](=O)[O-])ccc1Cl)c1nc2ccccc2s1,-2.4,14.9,1,86.7,-46.1,141.6*,146.8*,103.2,91.9
O=C(NNS(=O)(=O)c1ccc(C(=O)NC2CCCC2)cc1)c1ccncc1,-6.0,7.9,1.1,92.7,-3.4,102.5,/,/,/
CCn1c(C)c(/C=N/Nc2nc3ccccc3s2)c2ccccc21,-1.3,-19.4,1,117.4,-44.8,136.4*,132.2,103.7,114.0
COCc1cc(C)nc2sc(C(=O)N3CCCCC3)c(N)c12,3.5,1.1,1,99.0,6.5,95.5,/,/,/
COC(=O)c1c(NC(=O)Nc2ccc(Cl)cc2)sc(C)c1C,-4.7,0.7,1,101.4,-33.5,128.1,/,/,/

# Compound activity: PubChem, several laboratories
